ChEMBL document CHEMBL4680166, “Dual-functional conjugates improving cancer immunochemotherapy by inhibiting tubulin polymerization and indoleamine-2,3-dioxygenase” (Eur J Med Chem, 2020)
The source made the active and inactive calls. No cut-off for these calls is given here.

Key:
HeLa [1] = assay: Induction of apoptosis in human HeLa cells assessed as mitochondrial membrane potential dissipation at 0.5 uM incubated for 24 hrs by JC-1 staining based flow cytometry (reference value: 6.6%); type: functional
HeLa [2] = assay: Induction of apoptosis in human HeLa cells assessed as down regulation of Bcl-2 protein expression at 0.5 uM measured after 24 hrs by western blot analysis; type: functional, cell-based
Summary of the method: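 HeLa cells were treated 24 h at 37 °C and lysed in buffer containing PMSF. Protein quantified by BCA, equal amounts separated by SDS-PAGE and transferred to nitrocellulose. Blocked in 5% milk, primary antibodies overnight at 4 °C, peroxidase secondary 2 h at 25 °C. Detection by chemiluminescence, β-actin as loading control.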

[3] = Toxicity in BALB/c nude mouse transfected with human HeLa cells assessed as spleen damage at 30 mg/kg/day, iv for 21 days by H&E staining based immunohistochemistry; type: organism-based; settings: in vivo, 504 h, time 21 day
Summary of the method: (§1)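 HeLa xenografts were grown s.c. in male BALB/c nude mice, which received i.v. tail-vein doses once daily for 21 days in Tween 80/saline vehicle, with saline controls. After 3 weeks the mice were sacrificed. Organs from one mouse per group were fixed in 4% paraformaldehyde, paraffin-embedded and sectioned. Sections were dewaxed, stained with Harris hematoxylin and eosin-phloxine, and examined microscopically for histopathologic changes.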

HeLa [4] = assay: Induction of apoptosis in human HeLa cells assessed as cell membrane integrity loss, chromatin condensation and apoptotic body formation by measuring strengthened orange fluorescence intensity at 0.5 uM measured after 24 hrs by AO/EB dual staining based fluorescence microscopy; type: functional
HeLa [5] = assay: Induction of apoptosis in human HeLa cells assessed as cell membrane integrity loss, chromatin condensation and apoptotic body formation by measuring reduction in green fluorescence intensity at 0.5 uM measured after 24 hrs by AO/EB dual staining based fluorescence microscopy; type: functional
HeLa [6] = assay: Induction of apoptosis in human HeLa cells assessed as viable cells at 0.5 uM measured after 24 hrs by Annexin-V-FITC and PI staining based flow cytometry (reference value: 96.3%); type: functional; settings: read-out: Activity
Summary of the method: (§2)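 HeLa cells were treated 24 h, washed twice in PBS and resuspended in binding buffer. Stained with annexin V-FITC and PI for 30 min in the dark at room temperature, then analysed by flow cytometry.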

Tubulin (Homo sapiens) = Tubulin (Homo sapiens) (UniProt P68371+Q9H4B7+P0DPH7+P68366+Q13509+Q71U36+P04350+Q3ZCM7+P07437+P68363+Q9BQE3+Q6PEY2+Q13885+Q9BVA1+Q9BUF5); assay: Inhibition of tubulin polymerization in human HeLa cells assessed as disruption of microtubule network organization measured after 24 hrs by DAPI staining based immunofluorescence method; type: cell-based; settings: dose 0.1-0.5 µM
Summary of the method: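 HeLa cells in six-well plates were treated 24 h. Fixed in 4% paraformaldehyde (37 °C, 15 min), permeabilised with 0.5% Triton X-100 and blocked with 10% goat serum. Incubated with α-tubulin primary antibody overnight, then fluorescent secondary antibody 1 h, with DAPI for nuclei. Imaged by confocal microscopy.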

[7] = Toxicity in BALB/c nude mouse transfected with human HeLa cells assessed as kidney damage at 30 mg/kg/day, iv for 21 days by H&E staining based immunohistochemistry; type: organism-based; settings: in vivo, 504 h, time 21 day; summary of the method: as §1
[8] = Toxicity in BALB/c nude mouse transfected with human HeLa cells assessed as liver damage at 30 mg/kg/day, iv for 21 days by H&E staining based immunohistochemistry; type: organism-based; settings: in vivo, 504 h, time 21 day; summary of the method: as §1
HeLa [9] = assay: Induction of apoptosis in human HeLa cells assessed as necrotic cells at 0.5 uM measured after 24 hrs by Annexin-V-FITC and PI staining based flow cytometry (reference value: 0.956%); type: functional; summary of the method: as §2
HeLa [10] = assay: Induction of cell cycle arrest in human HeLa cells assessed as accumulation at G1 phase at 0.5 uM measured after 24 hrs by propidium iodide/RNAse staining based flow cytometry (reference value: 61.5%); type: functional
[11] = Toxicity in BALB/c nude mouse transfected with human HeLa cells assessed as spleen damage at 15 mg/kg/day, iv for 21 days by H&E staining based immunohistochemistry; type: organism-based; settings: in vivo, 504 h, time 21 day
Summary of the method: (§3)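 After 3 weeks of daily iv dosing of HeLa-xenografted nude mice, organs were taken from one mouse per group. Fixed in 4% paraformaldehyde, paraffin-embedded and sectioned. Stained with Harris hematoxylin and eosin-phloxine, then examined microscopically for histopathology.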

HeLa [12] = assay: Antitumor activity against human HeLa cells xenografted in BALB/c mouse assessed as inhibition of tumor volume at 30 mg/kg/day, iv administered for 21 days by caliper analysis; type: functional; settings: 504 h, time 21 day
Summary of the method: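 Male BALB/c nude mice, five weeks old, 18-22 g. Inoculated subcutaneously in the right armpit with 1 × 10⁷ HeLa cells/0.1 mL. At 120-150 mm³, randomized to four groups of five. Once-daily tail-vein injection for 21 days in Tween 80/physiological saline; controls received saline. Tumor volume measured every 2 days by caliper, V = AB²/2.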

HeLa [13] = assay: Induction of cell cycle arrest in human HeLa cells assessed as accumulation at G2/M phase at 0.5 uM measured after 24 hrs by propidium iodide/RNAse staining based flow cytometry (reference value: 10.7%); type: functional
[14] = Toxicity in BALB/c nude mouse transfected with human HeLa cells assessed as body weight changes at 30 mg/kg/day, iv for 21 days; type: organism-based; settings: in vivo, 504 h, time 21 day
Summary of the method: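 Five-week-old male BALB/c nude mice (18-22 g) were inoculated s.c. in the right armpit with HeLa cells (1 × 10⁷ cells/0.1 mL/mouse). At a tumour volume of 120-150 mm³, mice were randomised, five per group. Dosing was i.v. via the tail vein once daily for 21 days, in Tween 80/physiological saline; controls got an equal volume of saline. Body weight was recorded every 2 days.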

A549 = assay: Anticancer activity against human A549 cells assessed as inhibition of cell proliferation measured after 72 hrs by MTT assay; type: functional, cell-based; settings: A549, 72 h
Summary of the method: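 Cells (A549, PC-3, HeLa, HUVEC) grown in DMEM with 10% FBS at 37 °C, 5% CO₂. Seeded at 5 × 10⁴ cells/well and allowed 24 h to attach, then exposed 72 h to a concentration series from DMSO stocks. MTT was added for 4 h and formazan dissolved in DMSO, read at 490 nm. Survival taken relative to untreated control. IC50 by Bliss method, three repeats.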

[15] = Toxicity in BALB/c nude mouse transfected with human HeLa cells assessed as liver damage at 15 mg/kg/day, iv for 21 days by H&E staining based immunohistochemistry; type: organism-based; settings: in vivo, 504 h, time 21 day; summary of the method: as §3
[16] = Toxicity in BALB/c nude mouse […] with human HeLa cells assessed as body weight changes at 15 mg/kg/day, iv for 21 days; type: organism-based; settings: in vivo, 504 h, time 21 day

inhibition (Tubulin (Homo sapiens)): Dose-dependent effect
IC50 (A549): 220 nM
Structure (SMILES): COc1ccc(/C=C\c2cc(OC)c(OC)c(OC)c2)cc1OC(=O)c1cccc(Cn2cc(CCOC(=O)[C@H](N)Cc3cn(C)c4ccccc34)nn2)c1
Activity (HeLa [1]): 68.8%
Activity (HeLa [2]): Active
Activity [3]: Non-Toxic
Activity (HeLa [4]): Active
Activity (HeLa [5]): Active
viability at 0.5 µM (HeLa [6]): 47.3%
Activity [7]: Non-Toxic
Activity [8]: Non-Toxic
Activity (HeLa [9]): 0.637%
Activity (HeLa [10]): 6.69%
Activity [11]: Non-Toxic
inhibition in vivo at 30 mg/kg/day (HeLa [12]): 65.8%
Activity (HeLa [13]): 76.27%
Activity [14]: Non-Toxic
Activity [15]: Non-Toxic
Activity [16]: Non-Toxic
